Results on 27 molecules are retold here after ChEMBL document CHEMBL1806497, “Design, synthesis and evaluation of N-benzoylindazole derivatives and analogues as inhibitors of human neutrophil elastase” (Bioorg Med Chem, 2011).

The target of series [1] is T1, Neutrophil elastase (Homo sapiens) (UniProt P08246).
T1 sequence (whole entry): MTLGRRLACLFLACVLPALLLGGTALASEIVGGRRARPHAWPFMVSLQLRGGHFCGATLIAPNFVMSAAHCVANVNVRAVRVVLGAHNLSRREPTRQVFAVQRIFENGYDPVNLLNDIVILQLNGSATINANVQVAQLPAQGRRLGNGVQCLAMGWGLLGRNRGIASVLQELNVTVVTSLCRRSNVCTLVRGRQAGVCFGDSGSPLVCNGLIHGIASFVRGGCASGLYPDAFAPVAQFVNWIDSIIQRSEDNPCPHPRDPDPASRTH
The series is described as follows: Inhibition of human neutrophil elastase using N-methylsuccinyl-Ala-Ala-Pro-Val-7-amino-4-methyl-coumarin as substrate at < 55 uM measured every 30 secs for 10 mins by fluorescence microplate reader. The essentials:
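20 mU/mL HNE in 200 mM Tris–HCl pH 7.5, 0.01% BSA, 0.05% Tween-20, 1% DMSO final, added to compound dilutions. Reaction started with 25 µM substrate, read every 30 s for 10 min at 25 °C (ex 355/em 460 nm). IC50 from % inhibition vs log concentration, at least six points; mean of ≥3 independent experiments.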

Another series addresses T2, Neutrophil elastase (Homo sapiens, UniProt P08246).
T2 sequence (P08246 whole entry): T1 sequence (whole entry)
The experiment in a line: Inhibition of human neutrophil elastase using N-methylsuccinyl-Ala-Ala-Pro-Val-7-amino-4-methyl-coumarin as substrate measured every 30 secs for 10 mins by fluorescence microplate reader.

The nature of series [2]: Inhibition of human pancreatic chymotrypsin using Suc-Ala-Ala-Pro-Phe-7-amino-4-methylcoumarin as substrate by spectrophotometric analysis. A digest of the protocol: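 30 nM chymotrypsin in 0.05 M Tris–HCl pH 8.0 with 100 µM substrate, 25 °C. Fluorescence read at ex 355/em 460 nm. IC50 from % inhibition vs log concentration, at least six points; mean of ≥3 experiments.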

Another series concerns the target Prothrombin (Homo sapiens, UniProt P00734). The experiment in a line: Inhibition of human plasma thrombin benzoyl-Phe-Val-Arg-7-amino-4-methylcoumarin as substrate by spectrophotometric analysis. A digest of the protocol: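 Fluorescence read at ex 355/em 460 nm. IC50 from % inhibition vs log concentration, at least six points; mean of ≥3 experiments.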
In series [3] the target is Urokinase-type plasminogen activator (Homo sapiens, UniProt P00749). The experiment in a line: Inhibition of human urine urokinase using benzyloxycarbonyl-Gly-Gly-Arg-7-amino-4-methylcoumarin as substrate by spectrophotometric analysis. A digest of the protocol:
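30 U/mL urokinase in 0.1 M Tris–HCl pH 8.0 with 30 µM substrate, 25 °C. Fluorescence read at ex 355/em 460 nm. IC50 from % inhibition vs log concentration, at least six points; mean of ≥3 experiments.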

The target of series [4] is T1, Neutrophil elastase (Homo sapiens). The series is described as follows: Competitive inhibition of human neutrophil elastase assessed as hydrolysis of fluorogenic substrate N-methylsuccinyl-Ala-Ala-Pro-Val-7-amino-4-methyl-coumarin by Lineweaver-Burk plot analysis. A digest of the protocol:
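HNE kinetics with inhibitor at 0 and 40 nM over varied substrate concentrations; double-reciprocal Lineweaver–Burk plot, representative of three independent experiments.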

Series [5] in a line: Stability of the compound in aqueous buffer pH 7.3 assessed as hydrolysis of the compound after 10 hrs by spectrophotometric analysis. The format is physicochemical. As to conditions: pH 7.3, 10 h. The essentials: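 Compound at 20 µM in 0.05 M phosphate buffer pH 7.3, 25 °C. Absorbance spectra (230–330 nm) scanned repeatedly over time to follow spontaneous hydrolysis; scans representative of two independent experiments.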

Series [6] addresses T1, Neutrophil elastase (Homo sapiens). The experiment in a line: Inhibition of human neutrophil elastase assessed as cleavage of substrate N-methylsuccinyl-Ala-Ala-Pro-Val-7-amino-4-methyl-coumarin at 600 nM measured upto 120 mins by fluorescence microplate reader.
For series [7] the target is unchanged. The experiment in a line: Inhibition of human neutrophil elastase assessed as cleavage of substrate N-methylsuccinyl-Ala-Ala-Pro-Val-7-amino-4-methyl-coumarin at 600 nM after 5 hrs by fluorescence microplate reader. A digest of the protocol: (§1)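 HNE incubated with compound at 600 nM; substrate cleavage followed fluorimetrically for the first 180 min and out to 10 h, with a vehicle control. More fluorogenic substrate added after the 10 h incubation to test residual enzyme activity.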

Series [8] has the same target. The series is described as follows: Inhibition of human neutrophil elastase assessed as cleavage of substrate N-methylsuccinyl-Ala-Ala-Pro-Val-7-amino-4-methyl-coumarin at 600 nM after 10 hrs by fluorescence microplate reader. The essentials:
as §1

The target is the same in series [9]. The experiment in a line: Inhibition of human neutrophil elastase assessed as cleavage of substrate N-methylsuccinyl-Ala-Ala-Pro-Val-7-amino-4-methyl-coumarin at 600 nM measured upto 90 mins by fluorescence microplate reader. A digest of the protocol: as §1

The structures appear in SMILES notation. Active and inactive are the calls of the source. The calls are words filed in the database; no cut-off is given here.

For the molecule `COC(=O)c1nn(C(=O)c2cccc(N)c2)c2ccccc12`, the inhibition result in series [1] was “inactive”.

As to `O=C(Nc1ccccc1)c1nn(C(=O)c2ccccc2Cl)c2ccccc12`, in [1], the inhibition result was “inactive”.

Consider `O=C(Nc1ccccc1)c1nn(Cc2ccc(Cl)cc2)c2ccccc12`, for which the inhibition entry in [1] is “inactive”.

`CCOC(=O)c1nn(C(=O)Nc2cccc(OC)c2)c2ccccc12`: the inhibition entry in [1] was “inactive”.

For the molecule `CCOC(=O)c1nn(C(=O)c2cccc3ccccc23)c2ccccc12`, the inhibition result in series [1] is “inactive”.

On to `Cc1ccc(S(=O)(=O)n2nc(C(=O)Nc3ccccc3)c3ccccc32)cc1`, for which the inhibition entry in [1] was “inactive”.

Turning to `COC(=O)c1nn(C(=O)c2ccccc2)c2ccccc12`, the IC50 came to 89 nM against Neutrophil elastase, 81 nM in series [2], 14000 nM on Prothrombin and 1200 nM in series [3]. The inhibition entry in [4] and in series [6] was “Active” each time. In addition, the Stability result in series [5] is recorded as “Unstable”. In series [7], the inhibition amounted to 50%. The inhibition entry in series [8] is “inactive”.

In the case of `COc1cccc(C(=O)n2nc(C)c3ccccc32)c1`, in [1], the inhibition result was “inactive”.

On to `O=C(Nc1ccccc1)c1nn(C(=O)c2ccc([N+](=O)[O-])cc2)c2ccccc12`, for which the inhibition result in [1] is “inactive”.

Consider `CCOC(=O)c1nn(C(=O)c2ccncc2)c2ccccc12`, for which, in series [1], the inhibition result is “inactive”.

On to `CCOC(=O)c1nn(C(=O)Nc2ccc(Cl)cc2)c2ccccc12`, for which the inhibition entry in [1] is “inactive”.

Turning to `CCOC(=O)c1nn(C(=O)c2cc(OC)c(OC)c(OC)c2)c2ccccc12`, the inhibition entry in series [1] is “inactive”.

Turning to `CCOC(=O)c1nn(C(=O)c2ccc([N+](=O)[O-])cc2)c2ccccc12`, in series [1], the inhibition entry is “inactive”.

With `O=C(Nc1ccccc1)c1nn(-c2ccc(Cl)cc2)c2ccccc12`, the inhibition result in [1] was “inactive”.

Consider `O=C(OCC(F)(F)F)c1nn(C(=O)c2ccccc2)c2ccccc12`, for which the IC50 against Neutrophil elastase is 260 nM; in series [2], 2.9 nM; against Prothrombin, 6700 nM; in series [3] it was 10000 nM. In series [6], the inhibition entry was “Active”. For the same molecule, the inhibition in series [7] is 50%. In addition, the inhibition entry in [8] is “inactive”.

In the case of `CC(C)OC(=O)c1nn(C(=O)c2ccccc2)c2ccccc12`, the IC50 on Neutrophil elastase stood at 240 nM; in [2] it was 47 nM; against Prothrombin, 7800 nM; in [3], 6300 nM. The inhibition entry in series [6] is “Active”. Further, the inhibition in [7] was found to be 50%. Also, the inhibition result in series [8] is “inactive”.

`CCOC(=O)c1nn(C(=O)c2cccc(C(F)(F)F)c2)c2ccccc12`: the inhibition entry in series [1] was “inactive”.

In the case of `CCOC(=O)c1nn(C(=O)c2ccccc2Cl)c2ccccc12`, the inhibition result in [1] is “inactive”.

With `COC(=O)c1nn(C(=O)c2ccsc2)c2ccccc12`, the IC50 on Neutrophil elastase turned out to be 310 nM; in series [2], 260 nM; in series [3], 12000 nM. Also, in series [6], the inhibition entry was “Active”. For the same molecule, the inhibition in series [7] turned out to be 50%. Moreover, the inhibition entry in series [8] was “inactive”.

Turning to `O=C(O)c1nn(C(=O)c2ccccc2)c2ccccc12`, the inhibition result in series [1] is “inactive”.

Take `CCOC(=O)c1nn(C(=O)c2cccc([N+](=O)[O-])c2)c2ccccc12`: the inhibition entry in [1] was “inactive”.

With `CCOC(=O)c1nn(C(=O)C2CCCCC2)c2ccccc12`, in series [1], the inhibition entry is “inactive”.

Regarding `CCOC(=O)c1nn(CC(=O)c2ccccc2)c2ccccc12`, in [1], the inhibition entry was “inactive”.

As for `O=C(Nc1ccccc1)c1nn(C(=O)c2ccncc2)c2ccccc12`, in [1], the inhibition entry is “inactive”.

Turning to `O=C(Nc1ccccc1)c1nn(S(=O)(=O)c2ccc(Cl)cc2)c2ccccc12`, the inhibition entry in [1] is “inactive”.

With `CCCC(=O)n1nc(C(=O)OCC)c2ccccc21`, the IC50 turned out to be 180 nM against Neutrophil elastase, 430 nM in [2], 5200 nM at Prothrombin and 14000 nM in series [3]. Further, the inhibition entry in series [9] was “Active”. Besides, the inhibition result in [7] and in series [8] was “inactive” throughout.

On to `COC(=O)c1nn(C(=O)c2cccc(C)c2)c2ccccc12`, for which the IC50 against Neutrophil elastase turned out to be 130 nM; in series [2] it was 30 nM; against Prothrombin, 5100 nM; in series [3], 870 nM. Moreover, the inhibition entry in [4] and in series [6] was “Active” each time. Moreover, the inhibition result in series [8] was “inactive”.

For orientation: inhibition means the drop in the measured response relative to a control, in per cent. The term IC50 denotes the concentration that inhibits the measured activity by half.
